From PubChem BioAssay
core dimer inh: inhibitors of HCV core protein dimerization, primary screen, biochemical, TR-FRET, high-throughput; TR-FRET GST/Flag-core106 dimerization, 1536-well; 0.33% of 300,000 active; inhibition, % at 5 µM; AID 1899, 2009;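 active means inhibition above the mean of all tested compounds plus 3 SD, set per screening campaign, cut at about 45% in these data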
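System: GST-tagged and Flag-tagged HCV core protein residues 1-106 / Input: core106 proteins, GST 13.5 nM and Flag 17 nM / Buffer or medium: KF-containing HEPES buffer, pH 7.45, DTT, CHAPS, BSA / Probe or stimulus: Eu-anti-GST and XL665-anti-Flag labelled anti-tag antibodies / Schedule: 4 h, 22.5 °C incubation / Technique: TR-FRET 671 and 617 nm emission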
p-CIP stab down: p/CIP-EGFP fusion destabilizers, primary screen, fluorescence, F442A cells. Q05BA5. 16 h. decrease of EGFP signal, % at 10 µM. 0.01% of 290,000 active;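 active means EGFP signal decrease of at least 30% at 10 µM or well 3 SD below plate mean, unless failing retest; inactive means the rest, including hits failing retest or dose response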
NS3 helicase inh: inhibitors of HCV NS3 helicase, primary screen, biochemical, Cy5 molecular beacon fluorescence; Hepatitis C virus NS3 helicase; NS3 helicase DNA unwinding; inhibition, % at 10.9 µM; 0.56% of 290,000 active; AID 1800, 2009;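 active means inhibition above the mean of all tested compounds plus 3 SD, set per campaign, cut at about 35% in these data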
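Material: hepatitis C virus NS3 helicase domain fragment enzyme; measured by: Cy5 fluorescence, 0 and 60 min reads; control set: DMSO and thioflavine S; incubation: 60 min unwinding reaction at 25 °C after ATP addition; read-out basis: % inhibition from 60/0 min fluorescence ratio, DMSO 0%, thioflavine S 100%; repeats: singlicate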
GPR7 antag: GPR7 receptor antagonists, primary screen, cell-based, fluorescence, single concentration | AID 1861, 2009 | GPR7-expressing cells, fluorescence antagonist assay | 1.1% of 290,000 active | inhibition, % at 4.4 µM; in the data active means inhibition above about 16%, passing the limit was not always enough;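 further: cells stimulated with the agonist NPW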
FID counter: compounds displacing fluorescent DNA intercalator, primary screen, artefact control for HCV NS3 helicase inhibitor project, biochemical, FID fluorescence. 0.17% of 290,000 active. AID 1845, 2009. DNA fluorescent intercalator displacement. inhibition, % at 7.9 µM; in the data active means inhibition above about 37%;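 further: higher means more ethidium bromide displaced from hairpin DNA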
Each line names hits and unclear results; the compound was inactive in the other large screens. Sampled rows, rich in hits. Any-hit rate of the full collection: about 1.9%.

O=C(OCC(=O)c1ccc(Cl)s1)c1cnccn1	core dimer inh 54
CCOc1ccccc1N(C(=O)c1snc(C(N)=O)c1N)C(C(=O)NC1CCCC1)c1ccco1 (configuration not stated)	GPR7 antag 21
CN=C1NN=C(c2cc(C)n(-c3ccc(Cl)cc3)c2C)CS1	core dimer inh 65
CCOc1ccccc1N1Cc2ccccc2C1	core dimer inh 53.6
C=CCc1cc(Cl)ccc1OCCNCCN1CCOCC1	FID counter 39
CCn1c(=O)c(C(=O)CN2CCc3ccccc32)c(N)n(Cc2ccccc2)c1=O	core dimer inh 50.9
O=c1cc(CN2CCCc3ccccc32)nc2sccn12	none
CCOc1ccc(/C=N/n2c(C3CCCCC3)n[nH]c2=S)cc1	none
COc1cc2c(C(=O)N3CCN(c4cccc(Cl)c4)CC3)cn(C)c(=O)c2cc1OC	none
CN(C)[C@@H]1C(=O)C(C(=O)NCN2CCCC2)=C(O)[C@@]2(O)C(=O)C3=C(O)c4c(O)cccc4[C@@](C)(O)C3CC12 (some centres not stated)	NS3 helicase inh 47 (no result: core dimer inh)
CC1=C(C)/C(=N\OS(=O)(=O)c2ccc(C)cc2)C=CC1=O	GPR7 antag 60.5
O=C(OCn1ncc(Br)c(Br)c1=O)c1ccccc1Cl	none
CCN(CC)CCCNC(=O)c1ccc(N2CCCCC2)c(NS(=O)(=O)c2ccc(C)cc2)c1	FID counter 51
Cc1cccc(-c2nc3c(c(SCC(=O)N4CCOCC4)n2)COC(C)(C)C3)c1	none
CCOC(=O)C1=C(O)C(=O)N(c2ccc(S(N)(=O)=O)cc2)C1c1ccc(Cl)cc1 (configuration not stated)	none
CC1CCC2(CC1)NC(=O)N(CC(=O)Nc1sc3c(c1C(N)=O)CCC3)C2=O (configuration not stated)	core dimer inh 52.2
CCCCn1c2c(c(=N)c3c1CCC3)CCC2	none
COc1ccc(NC(=O)CN(Cc2ccccc2)Cc2ccccc2)cc1S(N)(=O)=O	none
Cc1ccc(C2=NN=C(NC(=O)CSc3nnc4c5ccccc5n(C)c4n3)SC2)cc1	NS3 helicase inh 53
CCc1ccc(CNC(=O)C2Cc3cc(S(=O)(=O)N4CCCC4)ccc3N2C(C)=O)cc1 (configuration not stated)	none
Cc1cccn2c(=O)c3cc(C(=O)NCCN4CCOCC4)c(=N)n(CCN4CCOCC4)c3nc12	none
COc1ccc2c(c1)OC[C@H]1[C@H]2N2C(=O)c3cc(OC)c(OC)cc3NC(=O)[C@@]2(C)[C@H]1c1ccccc1	core dimer inh 46.2 (no result: p-CIP stab down, NS3 helicase inh, GPR7 antag, FID counter)
Cc1ccc(C)c(S(=O)(=O)NCCN2CCOCC2)c1	none
C=CCN(CC=C)C(=O)C1CCN(S(=O)(=O)c2ccc(N3CCCC3=O)cc2)CC1	none
CCOc1cccc2cc(-c3nnc(NCc4ccco4)s3)c(=O)oc12	none
CCN1CCN(C(=O)CCc2nnc(CCc3ccccc3OC)o2)[C@@H](C)C1=O	none
CS(=O)(=O)c1ccc(C(=O)N2CCN(Cc3ccccc3)CC2)cc1	none
COc1ccc(-n2c(=S)[nH]c3cc(C(=O)NCCCN4CCOCC4)ccc3c2=O)cc1OC	none
COc1cc(CNCCN2CCOCC2)ccc1OCc1ccc(Cl)cc1	none
CC(Oc1ccc(-n2cnnn2)cc1)C(=O)O (configuration not stated)	none
O=C(c1nc2ccccn2c1CNCCn1ccc2ccccc21)N1CCOCC1	none
C/C=C\C=C/C(=O)Nc1cccc(C2=NOC3(C2)C[C@H](C(N)=O)N(C(=O)CC)C3)c1 (some centres not stated)	none (no result: NS3 helicase inh, GPR7 antag, FID counter)
Cc1ccc(NC(=O)C(C)c2ccc([N+](=O)[O-])cc2)cc1Cl (configuration not stated)	GPR7 antag 40.1
COc1ccc(CNC(=O)CN(c2ccc(OC)cc2)S(=O)(=O)c2c(C)[nH]c(=O)[nH]c2=O)cc1	none
CCC(NC(=O)Nc1nnc(C(F)(F)F)s1)(C(F)(F)F)C(F)(F)F	p-CIP stab down 30, GPR7 antag 29
O=C(CSc1ncc(-c2ccc(F)cc2)n1Cc1ccco1)Nc1ccc2c(c1)OCO2	GPR7 antag 29
CCC1Oc2ccccc2N(CC(=O)NC2CCCC2)C1=O (configuration not stated)	none
CC1=C/C(=N\OS(=O)(=O)c2ccccc2)C(C)=CC1=O	GPR7 antag 72.8
C/C(=N/NC(=O)NC12CC3CC(CC(C3)C1)C2)c1ccccc1	none
